Reference: paper PMC12138178 (The New Phytologist, 2025)
Blank lines part the entries; values can stand above or below the compound they belong to.

What was measured:
[1] = biological target: T1, MpPR10.5 protein (Marchantia polymorpha, UniProt A0A2R6WRE7); test: Intrinsic tryptophan fluorescence binding assay
T1 sequence (A0A2R6WRE7 1-149): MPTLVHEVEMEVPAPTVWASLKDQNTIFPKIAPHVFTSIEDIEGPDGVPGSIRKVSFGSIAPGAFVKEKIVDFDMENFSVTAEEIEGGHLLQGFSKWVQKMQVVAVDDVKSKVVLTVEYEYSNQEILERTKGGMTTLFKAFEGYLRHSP
In short: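 His-SUMO-tagged PR10 protein, expressed in E. coli Rosetta-Gami 2 and purified by IMAC and size exclusion, used at 1.1 μM in 20 mM Tris pH 8.5, 200 mM NaCl. DMSO stocks of test compound at eight levels (0–20 mM or 0–4 mM) were diluted 10× in buffer and added. Incubated 5 min at 22°C. Excitation 280 nm, emission 340 nm. Six replicates; buffer controls subtracted. |ΔF|/F0 versus concentration was fitted to a one-site specific binding model to give Kd.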

[2] = biological target: T1, MpPR10.5 protein; test: Naringenin chalcone oxidation assay; type: physicochemical; conditions: pH 7.5, 30 min
In short: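 Run in 20 mM Tris pH 7.5 or 8.5 with 200 mM NaCl, either as buffer alone or with 15 μM His-SUMO-tagged PR10 protein. A blank was recorded first. Test compound was added from a 1.4 mM DMSO stock to 10 μM final. UV–Vis spectra (190–840 nm, 1 cm path) were taken every 1 min for 30 min, following the 377 and 322 nm peaks.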

Compound: O=C(O)/C=C/c1ccccc1 [Cinnamic acid]
- affinity for MpPR10.5 (in words) [1]: very low affinity
- Kd ([1]; Kd (dissociation constant), His-SUMO-MpPR10.5 fusion protein, 20 mM Tris pH 8.5, 200 mM NaCl, 22°C, nd = not detected): > 119 µM

Compound: O=C(/C=C/c1ccc(O)cc1)c1ccc(O)cc1O [Isoliquiritigenin]
- affinity for MpPR10.5 (in words) [1]: high affinity

Compound: O=C1C[C@@H](c2ccc(O)cc2)Oc2cc(O)cc(O)c21 [Naringenin]
- stability under the experimental conditions (absorption peak at 322 nm) [2]: remained completely stable

Compound: O=C(O)C=Cc1ccc(O)cc1 [p-Coumaric acid]
- affinity for MpPR10.5 (in words) [1]: no affinity

Other lines, results leading:

- affinity for MpPR10.5 (in words) [1]: high affinity
Compound: O=C(/C=C/c1ccc(O)c(O)c1)c1ccc(O)cc1O [Butein]

- affinity for MpPR10.5 (in words) [1]: high affinity
Compound: O=C(CCc1ccc(O)cc1)c1c(O)cc(O)cc1O [Phloretin]
